Source: PubChem BioAssay
This is one part of a sample in which hits are shown more often than they occur.
RORA inh – blocks the human nuclear receptor RORA. P35398. CHO-K1 Gal4-RORA LBD luciferase reporter, luminescence. inhibition, % at 10 µM. 65,000 tested, 0.43% active;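 active = inhibition above the mean of all tested compounds plus 3 SD, cut at about 52% in these data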
Target sequence (P35398 whole entry, looked up, the tested form may be a part): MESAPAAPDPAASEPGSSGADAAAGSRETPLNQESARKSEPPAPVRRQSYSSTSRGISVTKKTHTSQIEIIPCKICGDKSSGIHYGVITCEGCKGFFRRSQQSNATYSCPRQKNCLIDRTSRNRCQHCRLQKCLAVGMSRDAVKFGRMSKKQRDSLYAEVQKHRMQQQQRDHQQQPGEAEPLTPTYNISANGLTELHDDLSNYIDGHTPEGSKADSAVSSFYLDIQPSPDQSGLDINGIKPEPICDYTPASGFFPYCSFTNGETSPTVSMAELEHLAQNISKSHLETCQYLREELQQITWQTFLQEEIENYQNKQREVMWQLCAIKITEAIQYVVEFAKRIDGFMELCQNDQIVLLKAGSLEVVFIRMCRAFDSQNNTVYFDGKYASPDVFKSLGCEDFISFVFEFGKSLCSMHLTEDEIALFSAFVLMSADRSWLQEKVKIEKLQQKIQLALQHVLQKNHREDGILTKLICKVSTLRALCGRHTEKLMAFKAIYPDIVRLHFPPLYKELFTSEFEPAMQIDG
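Test system: CHO-K1 cells with Gal4-hRORA LBD fusion and pG5-luc reporter / Compound: single concentration per compound, 10 µM final / Schedule: 20 h compound treatment, 37 °C / Signal: luminescence from basal luciferase reporter expression / Read-out: % inhibition / Control set: mock-transfected cells as 100%, +RORA DMSO cells as 0% / Replicates: tested once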
Hits are given with their value.

What do the screens show for `CCN(Cc1ccccc1)C(=O)CCCOc1ccccc1`?
RORA inh: inactive

Results for NC(=O)c1ccc(NC(=O)CCCc2nc(-c3ccccc3Cl)no2)cc1 ?
RORA inh: inactive

How did CC(C)n1c(=S)[nH]c2c1c(=O)[nH]c(=O)n2C do in these assays?
RORA inh: inactive

What do the screens show for `Nc1cccc(-c2nc3ccc(N)cc3s2)c1`?
RORA inh: 57

How did Cc1cc(NC(=O)CCCOc2ccc(Cl)cc2Cl)no1 do in these assays?
RORA inh: inactive

How did C=CCOc1ccc(C2c3c(oc4ccccc4c3=O)C(=O)N2c2ccccn2)cc1OCC (centres undefined) do in these assays?
RORA inh: inactive

What do the screens show for `CCn1nnc(-c2ccccc2NC(=O)C(F)(F)F)n1`?
RORA inh: inactive

Results for CCOc1cccc(-c2nnc3n2N=C(c2cc(OC)ccc2OC)CS3)c1 ?
RORA inh: inactive

How did Cc1oc(-c2ccc3c(c2)OCCO3)cc1C(=O)O do in these assays?
RORA inh: 75

What do the screens show for `COc1ccc2nc(NC(=O)c3cccc(OCc4c(C)noc4C)c3)sc2c1`?
RORA inh: inactive

Results for O=C(Nc1ccc(N2CCOCC2)c(Cl)c1)C1CCCCC1 ?
RORA inh: inactive

Results for Clc1nc2sccn2c1/C=N/n1cnc2ccccc21 ?
RORA inh: inactive

What do the screens show for `O=C(Nc1nnc(C(F)(F)F)s1)c1cccnc1`?
RORA inh: inactive

Results for CCN(CC)S(=O)(=O)c1ccc(NC(=O)c2ccccn2)cc1 ?
RORA inh: inactive

How did COc1ccccc1CCC(=O)Nc1nc2ccccc2[nH]1 do in these assays?
RORA inh: inactive

Results for COc1ccc(N2CCN(C(=O)C3CCC(Cn4c(=S)[nH]c5ccccc5c4=O)CC3)CC2)cc1 (centres undefined) ?
RORA inh: inactive

Results for COC(=O)c1ccc(NC(=O)Cn2nc(SC)n(N)c2=S)cc1 ?
RORA inh: inactive

How did Cc1ccc2nsnc2c1S(=O)(=O)N1CCN(Cc2ccc3c(c2)OCO3)CC1 do in these assays?
RORA inh: inactive

How did O=C(Nc1ccc(N2CCOCC2)c(Cl)c1)c1ncn[nH]1 do in these assays?
RORA inh: inactive

Results for c1ccc(-n2ncc3c(NCC4CCCO4)ncnc32)cc1 (centres undefined) ?
RORA inh: inactive

What do the screens show for `O=C(CN(Cc1ccc2c(c1)OCO2)C(=O)c1cnsn1)NC1CCCC1`?
RORA inh: inactive

What do the screens show for `NC(=O)CC12CC3CC(C1)CC(CC(N)=O)(C3)C2`?
RORA inh: inactive

What do the screens show for `Cc1cc(NC(=O)c2noc3c2CCCCC3)no1`?
RORA inh: inactive

What do the screens show for `CCN(CC)S(=O)(=O)c1cccc(-c2nnc(SC(C)C#N)n2Cc2ccccc2)c1` (centres undefined)?
RORA inh: inactive

What do the screens show for `COc1ccc(-n2nnc3c(SCC(=O)NCc4ccco4)ncnc32)cc1`?
RORA inh: inactive

How did Cc1noc(C)c1S(=O)(=O)Nc1ccc(C(=O)N2CCN(c3ccc(Cl)cc3)CC2)cc1 do in these assays?
RORA inh: 60

What do the screens show for `CN(C)Cc1cc(C(C)(C)c2cc(CN(C)C)c(O)c(CN(C)C)c2)cc(CN(C)C)c1O`?
RORA inh: inactive

What do the screens show for `CC(C)(C)c1ccc(-c2noc(CCC(N)=O)n2)cc1`?
RORA inh: 88

Results for CCN(C1CCCCC1)S(=O)(=O)c1ccc(S(=O)(=O)NCc2ccncc2)cc1 ?
RORA inh: 69

Results for CCOC(=O)C1C(C)=CC(=O)CC1c1ccco1 (centres undefined) ?
RORA inh: inactive

What do the screens show for `CC(=O)Nc1c(C(=O)N2CCN(c3ncccn3)CC2)cnn1-c1ccccc1Cl`?
RORA inh: inactive

What do the screens show for `CC(C)(C)c1ccc(OCc2nc(-c3ccccn3)no2)c(Br)c1`?
RORA inh: inactive

Results for CC(=O)Nc1ccccc1OCC(=O)c1cc(C)n(Cc2cccs2)c1C ?
RORA inh: 89

Results for O=C(NCCC1=CCCCC1)N[C@@H](Cc1ccccc1)C(=O)O ?
RORA inh: inactive

What do the screens show for `O=C(CN(CCO)c1ccccc1)NC12CC3CC(CC(C3)C1)C2`?
RORA inh: inactive

What do the screens show for `CCOC(=O)Nc1ccc2c(c1)N(C(=O)N1CCN(C)CC1)c1ccccc1S2`?
RORA inh: inactive

What do the screens show for `Clc1ccc(OCc2nnc(-c3ccccc3Br)o2)c(Cl)c1`?
RORA inh: inactive

How did O=C(OCCCN1CCCC1)C1(c2ccccc2)CCCC1 do in these assays?
RORA inh: inactive

Results for CN(C)S(=O)(=O)c1ccc(NC(=O)c2ccccn2)cc1 ?
RORA inh: inactive

Results for COc1cc(C(=S)N2CCCCC2)ccc1OCC(=O)N1CCCC1 ?
RORA inh: inactive

What do the screens show for `O=C(Nc1nc2ccccc2[nH]1)c1ccccc1F`?
RORA inh: 86

How did Brc1ccc(-c2cn3cccnc3n2)cc1 do in these assays?
RORA inh: inactive

How did Cc1ccc(-c2nc(-c3ccccn3)no2)cc1 do in these assays?
RORA inh: 90

Results for O=C1CN(C(=O)CSc2nnnn2-c2ccc(Cl)cc2)c2ccccc2N1 ?
RORA inh: inactive

How did c1ccc(-c2noc(-c3cccc4ccccc34)n2)cc1 do in these assays?
RORA inh: inactive

How did CCn1c2ccccc2c2cc(NC(=O)CSc3nnnn3-c3ccccc3)ccc21 do in these assays?
RORA inh: 63

What do the screens show for `CCOc1ccc2oc(-c3ccccc3)c(C(=O)N3CCN(CCO)CC3)c2c1`?
RORA inh: inactive

How did Clc1cccc(-c2nc(-c3ccccn3)no2)c1 do in these assays?
RORA inh: 62

Results for COc1ccc(Cn2c(C3CC3)nc3ccc(NC(=O)c4ccco4)cc3c2=O)cc1 ?
RORA inh: inactive

How did Cc1cc(C(=O)COC(=O)c2ccc3c(c2)OCO3)c(C)n1Cc1cccs1 do in these assays?
RORA inh: inactive

How did CCN(CC)c1ccc(NC(=O)c2ccccc2F)cc1 do in these assays?
RORA inh: inactive

Results for Cn1nc(C(C)(C)C)cc1C(=O)NCc1ccc(N2CCCC2=O)cc1 ?
RORA inh: 86

What do the screens show for `O=C(C1CCCN(S(=O)(=O)c2ccccc2)C1)N1CCCc2ccccc21` (centres undefined)?
RORA inh: inactive

Results for O=C(Nc1ccc(-c2noc(CCc3ccccc3)n2)cc1)c1ccco1 ?
RORA inh: inactive

Results for O=C(Nc1ccc2c(c1)OCCO2)C1CCN(S(=O)(=O)c2ccc(Br)s2)CC1 ?
RORA inh: inactive

How did c1ccc(-c2noc(-c3ccc4c(c3)OCO4)n2)nc1 do in these assays?
RORA inh: 78

What do the screens show for `Fc1ccc(-c2nnc(-c3ccc(Cl)cc3)o2)cc1`?
RORA inh: inactive

Results for CC1CCN(c2nc3c(c(=O)n(C)c(=O)n3C)n2Cc2ccccc2)CC1 ?
RORA inh: inactive

Results for COC(=O)CCC(=O)N1CCc2cc(S(=O)(=O)N3CCc4ccccc43)ccc21 ?
RORA inh: inactive

What do the screens show for `Cn1c(SCc2ccccc2Cl)nnc1-c1cnccn1`?
RORA inh: inactive

Results for CCOC(=O)c1c(C)[nH]c(C(=O)C(C)OC(=O)c2cccc(OCc3c(C)noc3C)c2)c1C (centres undefined) ?
RORA inh: 56

How did COc1ccc(-n2c(SCCC(=O)O)nnc2-c2ccncc2)cc1 do in these assays?
RORA inh: inactive

What do the screens show for `CCOc1ccc(-c2nc(-c3ccccc3)no2)cc1OCC`?
RORA inh: inactive

How did O=c1c2ccccc2nc2sc3ccccc3n12 do in these assays?
RORA inh: inactive

What do the screens show for `CC1CCc2cc(F)cc3c(O)c(C(=O)Nc4cnccn4)c(=O)n1c23` (centres undefined)?
RORA inh: inactive
